For data set [1], the species on record is Oryctolagus cuniculus. Kind of data set: Inhibition of chymotrypsin-like activity of rabbit reticulocyte 20S proteasome at 100 uM.
The species entered for data set [2] is Oryctolagus cuniculus. Kind of data set: Inhibition of trypsin-like activity of rabbit reticulocyte 20S proteasome at 100 uM. Put shortly:
(§1)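 Trypsin-like site: proteasome exposed to 0.1-100 µM compound, fluorogenic substrate hydrolysis read 1 h at 37 °C in pH 7.5 20 mM Tris, 1 mM DTT, 10% glycerol without SDS; 3% DMSO final. Initial rates relative to untreated control: >100% expressed as activation factor, <100% as inhibition; Ki via Vi/V0 = 1/(1+[I]/Ki(app)) or IC50 = Ki(1+[S]/Km).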

Data set [3] can be described thus: Inhibition of trypsin-like activity of rabbit reticulocyte 20S proteasome. Further details: species or system Oryctolagus cuniculus. Put shortly:
as §1

Data set [4] in a line: Inhibition of chymotrypsin-like activity of rabbit reticulocyte 20S proteasome. Also noted: species or system Oryctolagus cuniculus.
Data set [5] in a line: Inhibition of post acid activity of rabbit reticulocyte 20S proteasome. Also noted: species or system Oryctolagus cuniculus.
For data set [6], the species on record is Oryctolagus cuniculus. Description: Activation of trypsin-like activity of rabbit reticulocyte 20S proteasome relative to control. Put shortly:
as §1

The species entered for data set [7] is Oryctolagus cuniculus. Description: Inhibition of post acid activity of rabbit reticulocyte 20S proteasome at 100 uM.
For data set [8], the species on record is Oryctolagus cuniculus. Kind of data set: Activation of chymotrypsin-like activity of rabbit reticulocyte 20S proteasome relative to control.
The test system of a further data set is HCT-116. Kind of data set: Growth inhibition of human HCT116 cells at 50 uM after 48 hrs by MTT assay. Format: functional, cell-based. The gist of the method:
(§2)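 5 × 10^3 cells grown in triplicate 48 h with or without 50 µM inhibitor. Media: DMEM for HeLa and T-47D; MEM for HEK-293, HuH7 and Hep G2; McCoy for HCT-116; each with 10% FBS, 5% CO2. Survival read by MTT metabolism at 37 °C, relative to DMSO-only control.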
A general note: Tetrazolium dyes change colour on reduction, which living cells bring about.

Data set [9] deals with HeLa. Description: Cytotoxicity against human HeLa cells by MTT assay. It is filed as functional, cell-based.
A further data set deals with HepG2. Description: Growth inhibition of human HepG2 cells at 50 uM after 48 hrs by MTT assay. It is filed as functional, cell-based. The gist of the method: as §2
Data set [10] concerns HeLa. Kind of data set: Cytotoxicity against human HeLa cells at 50 uM after 48 hrs by MTT assay. Format: functional, cell-based. Put shortly: as §2
The next data set concerns HEK293. Kind of data set: Cytotoxicity against human HEK293 cells at 50 uM after 48 hrs by MTT assay. Format: functional, cell-based. The gist of the method: as §2
A further data set has as its system T47D. Description: Growth inhibition of human T47D cells at 50 uM after 48 hrs by MTT assay. It is filed as functional, cell-based. Put shortly:
as §2

For another data set, the system named is Huh-7. Kind of data set: Growth inhibition of human HuH7 cells at 50 uM after 48 hrs by MTT assay. Format: functional, cell-based. Put shortly: as §2
Data set [11] can be described thus: Stability in RPMI medium in presence of 20% fetal calf serum. It is filed as ADME. Conditions: cattle, RPMI medium with 20% fetal calf serum. The gist of the method: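 Compound incubated up to 2 days at 37 °C in RPMI with 20% fetal calf serum. Stopped with ethanol, centrifuged at 4 °C, supernatant analysed by RP-HPLC. Half-life from linear least-squares fit of log[I] versus time, at least five points.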

A word on the inhibition: it is how much of the control response was suppressed. High values mean a strong effect, low ones a weak effect. By Ki is commonly meant a measure of affinity in units of concentration, obtained from inhibition or displacement. Usually IC50 stands for the point on the concentration scale where inhibition reaches its midpoint. Read a high IC50 as weaker potency in that assay. For orientation: half-life means how long it takes for the measured level to halve.

The source made the active and inactive calls. The calls are words filed in the database; no cut-off is given here. Residues, ends and D or L forms follow the SMILES beside them. *: point of attachment. Boc = CC(C)(C)OC(=O)*; NHBn = c1ccc(CN*)cc1; NHPh = c1ccc(N*)cc1; Bn = c1ccc(C*)cc1

For `COC(=O)[C@H](Cc1c[nH]c2c(Br)cccc12)NC(=O)[C@H](C)NC(=O)[C@H](Cc1ccc(OCc2ccccc2)c(I)c1)NC(=O)OC(C)(C)C`, the inhibition in the data set filed under Oryctolagus cuniculus [1] and in the data set listed under Oryctolagus cuniculus [2] was less than 20% each time. Moreover, the Ki was more than 100 µM in data set [3], more than 100 µM in data set [4] and 96.4 µM in [5].
With `CC(C)(C)OC(=O)NCCCC[C@H](NC(=O)[C@H](Cc1ccc(OCc2ccccc2)cc1)NC(=O)OC(C)(C)C)C(=O)N[C@@H](Cc1c[nH]c2ccccc12)C(=O)NCc1ccccc1` (Boc-Tyr(Bn)-Lys(Boc)-Trp-NHBn), the figures for the Fold change in the data set listed under Oryctolagus cuniculus [6] and in the data set listed under Oryctolagus cuniculus [8] were 1.8 and 1.3, respectively. Further, in the data set listed under Oryctolagus cuniculus [7], the inhibition was less than 20%. For the same compound, the Ki in data set [5] is more than 100 µM.
With `CC(C)(C)OC(=O)NCCCCNC(=O)[C@H](Cc1c[nH]c2ccccc12)NC(=O)[C@H](CCCCNC(=O)OC(C)(C)C)NC(=O)[C@H](Cc1ccc(OCc2ccccc2)cc1)NC(=O)OC(C)(C)C`, the Fold change came out at 1.9 in the data set listed under Oryctolagus cuniculus [6] and 1.6 in the data set listed under Oryctolagus cuniculus [8]. This compound yielded an inhibition in the data set listed under Oryctolagus cuniculus [7] of less than 20%. The compound also gave a Ki in data set [5] of more than 100 µM.
Regarding `C[C@H](NC(=O)[C@H](Cc1ccc(OCc2ccccc2)cc1)NC(=O)OC(C)(C)C)C(=O)N[C@@H](Cc1c[nH]c2ccccc12)C(=O)Nc1ccc(O)cc1`, the result with HCT-116, in the data set on HeLa [10], in the data set on HEK293, with T47D and with Huh-7 was Active. Further, the IC50 in the data set on HeLa [9] came to 15 µM. Also, in the data set on HepG2, the outcome was inactive. For the same compound, the inhibition in the data set filed under Oryctolagus cuniculus [2] is less than 20%. Moreover, the Ki in data set [3] was more than 100 µM; in data set [4], 65.7 µM; in data set [5], 1 µM.
The compound `COC(=O)[C@H](Cc1c[nH]c2c(Br)cccc12)NC(=O)[C@H](CC(N)=O)NC(=O)[C@H](Cc1ccc(OCc2ccccc2)c(I)c1)NC(=O)OC(C)(C)C` displayed an inhibition in the data set listed under Oryctolagus cuniculus [2] of less than 20%. Besides, the Ki in [3] was more than 100 µM; in data set [4], 14.1 µM; in [5], 55.4 µM.
Consider `CC(C)C[C@H](NC(=O)[C@H](Cc1ccc(OCc2ccccc2)cc1)NC(=O)OC(C)(C)C)C(=O)N[C@@H](Cc1c[nH]c2ccccc12)C(=O)NCc1ccccc1` (Boc-Tyr(Bn)-Leu-Trp-NHBn), for which the Fold change in the data set listed under Oryctolagus cuniculus [6] amounted to 1.9; in the data set listed under Oryctolagus cuniculus [8] it was 1.3. The compound further came in with an inhibition in the data set filed under Oryctolagus cuniculus [7] of less than 20%. In data set [5], this compound yielded a Ki of more than 100 µM.
The like results for `C[C@H](NC(=O)[C@H](Cc1ccc(OCc2ccccc2)cc1)NC(=O)OC(C)(C)C)C(=O)N[C@@H](Cc1c[nH]c2ccccc12)C(=O)NCCCCNC(=O)OC(C)(C)C` were, in that order, 3.2, 1.5, less than 20% and more than 100 µM.
As to `CC(C)(C)OC(=O)N[C@@H](Cc1ccc(OCc2ccccc2)cc1)C(=O)N[C@@H](CC(N)=O)C(=O)N[C@@H](Cc1c[nH]c2ccccc12)C(=O)NCc1ccccc1` (Boc-Tyr(Bn)-Asn-Trp-NHBn), the Fold change in the data set filed under Oryctolagus cuniculus [6] stood at 2.2. Moreover, the Ki was found to be 59.3 µM in data set [4] and 84.2 µM in [5]. For the same compound, the half-life in data set [11] was 390 min.
Regarding `CC(C)(C)OC(=O)N[C@@H](Cc1ccc(OCc2ccccc2)cc1)C(=O)N[C@@H](CC(N)=O)C(=O)N[C@@H](Cc1c[nH]c2ccccc12)C(=O)Nc1ccccc1` (Boc-Tyr(Bn)-Asn-Trp-NHPh), the Fold change in the data set filed under Oryctolagus cuniculus [6] turned out to be 1.6; in the data set filed under Oryctolagus cuniculus [8], 1.5. This compound also displayed an inhibition in the data set listed under Oryctolagus cuniculus [7] of less than 20%. In data set [5], this compound gave a Ki of more than 100 µM.
Consider `C[C@H](NC(=O)[C@H](Cc1ccc(OCc2ccccc2)c(I)c1)NC(=O)OC(C)(C)C)C(=O)N[C@@H](Cc1c[nH]c2c(Br)cccc12)C(=O)O`, for which the Ki turned out to be 3 µM in data set [3], 1.6 µM in [4] and 2.8 µM in [5]. In addition, the half-life in data set [11] was 2220 min.
Turning to `C[C@H](NC(=O)[C@H](Cc1ccc(OCc2ccccc2)cc1)NC(=O)OC(C)(C)C)C(=O)N[C@@H](Cc1c[nH]c2ccccc12)C(=O)Nc1ccccc1` (Boc-Tyr(Bn)-Ala-Trp-NHPh), the Fold change in the data set listed under Oryctolagus cuniculus [6] came to 1.6; in the data set listed under Oryctolagus cuniculus [8], 1.4. Also, the inhibition in the data set filed under Oryctolagus cuniculus [7] is less than 20%. In [5], this compound displayed a Ki of more than 100 µM.
Take `CCOC(=O)[C@H](Cc1c[nH]c2c(Br)cccc12)NC(=O)[C@H](CC(C)C)NC(=O)[C@H](Cc1ccc(OCc2ccccc2)c(I)c1)NC(=O)OC(C)(C)C`: the inhibition in the data set filed under Oryctolagus cuniculus [1], in the data set listed under Oryctolagus cuniculus [2] and in the data set filed under Oryctolagus cuniculus [7] was less than 20% throughout. Besides, the Ki in [3], in [4] and in data set [5] was more than 100 µM throughout.
Regarding `CCOC(=O)[C@H](Cc1c[nH]c2c(Br)cccc12)NC(=O)[C@H](CC(C)C)NC(=O)[C@H](Cc1ccc(OC)c(I)c1)NC(=O)OC(C)(C)C`, the inhibition in the data set filed under Oryctolagus cuniculus [1] and in the data set listed under Oryctolagus cuniculus [2] was less than 20% throughout. For the same compound, the Ki in [3], in data set [4] and in data set [5] was more than 100 µM in each case.
For `COC(=O)[C@@H]1Cc2c[nH]c3c(cccc23)-c2ccc(cc2OC)C[C@H](NC(=O)OC(C)(C)C)C(=O)N[C@@H](C)C(=O)N1`, the inhibition in the data set filed under Oryctolagus cuniculus [1], in the data set listed under Oryctolagus cuniculus [2] and in the data set filed under Oryctolagus cuniculus [7] was less than 20% each time. Further, the values for the Ki in data set [3], in data set [4] and in data set [5] were more than 100 µM, more than 100 µM and 37.1 µM, respectively.
Regarding `CC(C)(C)OC(=O)NCCCCNC(=O)[C@H](Cc1c[nH]c2ccccc12)NC(=O)[C@H](CC(N)=O)NC(=O)[C@H](Cc1ccc(OCc2ccccc2)cc1)NC(=O)OC(C)(C)C`, the figures for the Fold change in the data set filed under Oryctolagus cuniculus [6] and in the data set listed under Oryctolagus cuniculus [8] were 2.2 and 1.6, respectively. In the data set filed under Oryctolagus cuniculus [7], this compound showed an inhibition of less than 20%. The Ki in [5] was more than 100 µM.
For `CC(C)(C)OC(=O)N[C@@H](Cc1ccc(OCc2ccccc2)cc1)C(=O)N[C@@H](CCCN(C(=N)NC(=O)OCc1ccccc1)C(=O)OCc1ccccc1)C(=O)N[C@@H](Cc1c[nH]c2ccccc12)C(=O)Nc1ccc(O)cc1`, the inhibition in the data set filed under Oryctolagus cuniculus [1], in the data set listed under Oryctolagus cuniculus [2] and in the data set listed under Oryctolagus cuniculus [7] was less than 20% in each case. For the same compound, the Ki in [3], in [4] and in [5] was more than 100 µM each time.

The values are drawn from ChEMBL document CHEMBL1143703, “Linear TMC-95-based proteasome inhibitors” (J Med Chem, 2007).
